# MEKK3 PB1 HTS – modulators of MEKK3-MEK5 PB1 binding, primary screen, biochemical, wildtype MEKK3, multiplex bead flow cytometry, Alexa488-MEK5 | AID 1529, 2009 | actives 1.4% (n = 290,000) | binding response (% of control), % at 10 µM | bead-based flow cytometry, Alexa488-MEK5 binding to MEKK3; actives lie on both sides; 0 = blocked by unlabeled MEK5, 100 = vehicle | Mitogen-activated protein kinase kinase kinase 3 (Homo sapiens), Q99759;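 active means binding response more than 3 SD above or below the average of its plate-row segment, actives on both sides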;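 further: Alexa488 bead fluorescence after subtracting the streptavidin-only scavenger bead signal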
# Target sequence (Q99759 whole entry, looked up): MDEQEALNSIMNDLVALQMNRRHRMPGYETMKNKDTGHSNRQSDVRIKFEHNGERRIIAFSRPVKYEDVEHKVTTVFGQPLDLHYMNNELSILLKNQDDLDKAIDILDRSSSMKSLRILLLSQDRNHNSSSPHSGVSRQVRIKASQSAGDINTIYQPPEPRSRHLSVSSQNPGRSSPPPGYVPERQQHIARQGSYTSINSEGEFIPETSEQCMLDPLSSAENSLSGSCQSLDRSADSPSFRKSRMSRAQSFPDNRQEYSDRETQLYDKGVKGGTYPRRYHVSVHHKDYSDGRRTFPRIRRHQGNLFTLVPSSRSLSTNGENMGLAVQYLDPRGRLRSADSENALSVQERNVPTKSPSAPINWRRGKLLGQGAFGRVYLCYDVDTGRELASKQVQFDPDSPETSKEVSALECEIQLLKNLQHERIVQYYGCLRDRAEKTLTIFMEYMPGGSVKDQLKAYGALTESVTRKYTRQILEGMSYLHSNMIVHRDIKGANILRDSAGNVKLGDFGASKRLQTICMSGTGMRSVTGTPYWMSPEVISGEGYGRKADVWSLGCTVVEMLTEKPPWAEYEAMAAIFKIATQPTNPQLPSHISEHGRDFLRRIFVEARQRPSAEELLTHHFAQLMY
# MEKK2mut PB1 HTS – MEK5 binding signal on mutant MEKK2 PB1, primary screen, biochemical, multiplex bead flow cytometry, Alexa488-MEK5; Alexa488-MEK5 binding to MEKK2 mutant; percent response, % at 10 µM; actives 0.35% (n = 290,000); AID 1530, 2009; in the data active means percent response above about 24%, passing the limit was not always enough
# Apaf-1 inh – inhibitors of human Apaf-1 apoptosome, primary screen, biochemical, DEVD-Rh110 fluorescence, uHTS; reconstituted apoptosome caspase-3 activity; inhibition, % at 20 µM; AID 489030, 2010; Apoptotic protease-activating factor 1 (Homo sapiens), O14727; actives 0.71% (n = 330,000); active means inhibition of at least 40% at 20 µM
#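 Material: reconstituted apoptosome with Apaf-1, cytochrome c, caspase-9, procaspase-3, dATP; medium: pH 7.5 Hepes buffer with CHAPS, BSA, DTT; also added: cytochrome c and DEVD-Rh110 substrate; timing: 30 min plus 50 min, RT; signal: Rh110 fluorescence intensity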
# UBC13 inh – UBC13 polyubiquitin chain formation inhibitors, primary screen, biochemical, TR-FRET, uHTS. Ubiquitin-conjugating enzyme E2 N (Homo sapiens), P61088. inhibition, % at 20 µM. actives 0.47% (n = 330,000). AID 485273, 2010; in the data active means inhibition above about 45%, passing the limit was not always enough
# MEKK2wt PB1 HTS – modulators of MEK5 binding to wildtype MEKK2, primary screen, biochemical, multiplex bead flow cytometry, Alexa488-MEK5; binding response (% of control), % at 10 µM; AID 1531, 2009; Alexa488-MEK5 binding to MEKK2 WT; actives lie on both sides; Mitogen-activated protein kinase kinase kinase 2 (Homo sapiens), Q9Y2U5; actives 1.1% (n = 290,000); in the data active means binding response below about 67% or above about 130%
# MEKK2wt confirm – modulators of MEK5 binding to wildtype MEKK2, confirmation, biochemical, single concentration, multiplex bead flow cytometry; shares compounds with MEKK3 PB1 HTS; actives 2.4% (n = 5,900); Alexa488-MEK5 binding to MEKK2 WT; actives lie on both sides; binding response (% of control), % at 10 µM; in the data active means binding response below about 16% or above about 210%; inactive means in between
# MEKK2mut confirm – mutant MEKK2 PB1-MEK5 binding signal retest – biochemical, single concentration, multiplex bead flow cytometry, confirmation; shares compounds with MEKK3 PB1 HTS; Alexa488-MEK5 binding to MEKK2 mutant; percent response, % at 10 µM; actives 2% (n = 5,900); in the data active means percent response mostly above about 71%, no sharp cut-off; inactive means mostly below about 38%;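 further: higher means compound restores mutant binding toward wildtype level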
# MEKK3 confirm – MEKK3 wild-type PB1 binding to MEK5, inhibitors, confirmation, biochemical, bead multiplex flow cytometry, single concentration, wildtype; AID 1894, 2009; shares compounds with MEKK3 PB1 HTS; binding response (% of control), % at 10 µM; actives 1.8% (n = 5,900); Alexa488-MEK5 binding to MEKK3; active compounds read low;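 active means binding response below 72% of control, or above a set upper limit, though filed actives all read lower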;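 further: lower values mean stronger disruption of MEK5 binding to MEKK3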
# Hits are given with their value; i = inactive; nt = not tested or not shown; [ ] = remark or other dose. In the library only some 2.9% were active in any assay of this set; here they are far more common.
SMILES,MEKK3 PB1 HTS,MEKK2mut PB1 HTS,Apaf-1 inh,UBC13 inh,MEKK2wt PB1 HTS,others
CCOc1ccccc1NC(=O)CCCn1cc([N+](=O)[O-])cn1,i,i,i,i,i,
CCCC(CCC(=O)Nc1ccc(C(=O)OCC)cc1)C(=O)O (stereo not given),i,i,i,i,i,
CCc1ccccc1NC(=O)C1(S(=O)(=O)c2ccc(C)cc2)CC1,i,i,i,i,i,
O=C(OCC(=O)c1c[nH]c2ccccc12)c1cccc(S(=O)(=O)N2CCCCCC2)c1,130.0,i,i,i,i,MEKK2wt confirm=i;MEKK2mut confirm=i;MEKK3 confirm=i
O=P(c1ccccc1)(c1ccccc1)c1cc(S(=O)(=O)O)ccc1O,i,i,i,i,i,
Oc1ccc(Cl)cc1C=NCCc1ccccc1,129.0,i,i,i,i,MEKK2wt confirm=i;MEKK2mut confirm=i;MEKK3 confirm=i
Cc1ccc(-n2nc(-c3ccccc3)cc2Nc2ccccc2N)cc1,139.0,i,i,i,i,MEKK2wt confirm=i;MEKK2mut confirm=i;MEKK3 confirm=i
Cc1ccc(C(NC(=O)NC(C)c2ccccc2)C(Cl)(Cl)Cl)cc1F (stereo not given),i,i,i,i,i,
Cc1ccccc1NC(=O)CSCCN1C(=O)c2ccccc2C1=O,74.0[inhibitor],i,i,i,i,MEKK2wt confirm=i;MEKK2mut confirm=i;MEKK3 confirm=i
Cc1ccccc1NC(=O)c1cc[n+]([O-])cc1,i,i,i,i,169.0,
CCN(CC)CCN(C(=O)CCOc1ccccc1)c1nc2c(F)cc(F)cc2s1,i,i,i,i,148,MEKK2wt confirm=i;MEKK2mut confirm=i;MEKK3 confirm=i
Cc1ccc(OC(=O)c2cccnc2)cc1,57[inhibitor],i,i,i,56[inhibitor],MEKK2wt confirm=i;MEKK2mut confirm=i;MEKK3 confirm=i
N#CC1(NC(=O)CSc2nnc(C3CC3)n2C2CC2)CCCCC1,nt,nt,i,i,nt,
COc1cc(OC)c2c(C)cc(=O)oc2c1C(CCN1CCOCC1)c1ccc2c(c1)OCO2 (stereo not given),i,i,i,i,i,
COc1ccc(/C=C2\Sc3ccc(C(=O)N4CCc5ccccc5C4)cc3N(C)C2=O)cc1,130,i,i,i,i,MEKK2wt confirm=i;MEKK2mut confirm=i;MEKK3 confirm=i
CNC1=C(N(C(C)=O)c2ccc(Br)cc2)C(=O)c2ccccc2C1=O,i,i,nt,nt,i,
COc1ccc(C(c2nnnn2CC2CCCO2)N2CCN(c3cccc(C)c3C)CC2)cc1 (stereo not given),122.0,i,i,i,i,MEKK2wt confirm=i;MEKK2mut confirm=i;MEKK3 confirm=i
COc1cc(/C=C2\SC(=O)N(CCN)C2=O)ccc1OS(=O)(=O)c1cc(C)ccc1C,i,i,nt,nt,178.0,MEKK2wt confirm=i;MEKK2mut confirm=i;MEKK3 confirm=i
N#Cc1ccc2[nH]c(CO)c(-c3ccccc3)c2c1,0.0[inhibitor],i,i,i,-13[inhibitor],MEKK2wt confirm=i;MEKK2mut confirm=i;MEKK3 confirm=i
COc1cc(/C=C/C(=O)OCC(=O)Nc2ccc(C)c(S(=O)(=O)N3CCCCC3)c2)ccc1O,147,i,i,i,i,MEKK2wt confirm=i;MEKK2mut confirm=i;MEKK3 confirm=i
Cc1ccc(-n2nc3c(c2NC(=O)c2ccc4c(c2)OCO4)CS(=O)(=O)C3)cc1C,i,i,i,i,i,
COc1ccc(NC(=O)[C@@H](NC(=O)c2ccccc2F)C(C)C)cc1S(=O)(=O)N1CCOCC1,i,i,i,i,i,
CCOC(=O)c1nc2cc3n(c(CC(C)C)c-2c1C)CC(C)=C3C,i,i,i,i,i,
O=c1c2c3nc4ccccc4nc3n(/N=C/c3ccncc3)c2ncn1-c1ccccc1,131.0,i,i,i,i,MEKK2wt confirm=i;MEKK2mut confirm=i;MEKK3 confirm=i
O=C(CCc1nnc(CCCCc2ccccc2)o1)NCCCc1cccnc1,i,i,i,i,9.0[inhibitor],MEKK2wt confirm=i;MEKK2mut confirm=i;MEKK3 confirm=i
SMILES,MEKK3 PB1 HTS,MEKK2mut PB1 HTS,Apaf-1 inh,UBC13 inh,MEKK2wt PB1 HTS,others
S=c1[nH]nc(-c2ccc(Cl)cc2)n1-c1ccc2c(c1)OCCO2,197.0,i,i,i,i,MEKK2wt confirm=1.0[inhibitor];MEKK2mut confirm=i;MEKK3 confirm=2.0
O=C(CCCOc1ccccc1)NCCc1nc2ccccc2[nH]1,74.0[inhibitor],i,i,i,i,MEKK2wt confirm=i;MEKK2mut confirm=i;MEKK3 confirm=i
CC(C)(C)c1ccccc1OCCOCCN1CCCCCC1,i,i,i,i,164,MEKK2wt confirm=i;MEKK2mut confirm=i;MEKK3 confirm=i
CCOC(=O)N1CCC(N2C(=O)c3ccccc3C2Nc2cc(C)cc(C)c2)CC1 (stereo not given),128,i,i,i,i,MEKK2wt confirm=i;MEKK2mut confirm=i;MEKK3 confirm=i
CSc1cccc(NC(=O)CSc2ncccc2C(=O)Oc2cccc([N+](=O)[O-])c2)c1,i,i,i,i,i,
O=C(NNC(=S)Nc1cccc2ccccc12)c1cccc(Br)c1,80[inhibitor],i,i,i,i,MEKK2wt confirm=i;MEKK2mut confirm=i;MEKK3 confirm=i
NC(=O)CC(NC(=O)c1cccc(Br)c1)c1ccc(N2CCC(N3CCCC3)CC2)c([N+](=O)[O-])c1 (stereo not given),i,i,i,i,153,MEKK2wt confirm=i;MEKK2mut confirm=i;MEKK3 confirm=i
O=C(NCc1ccccc1Cl)C1=CC=CN2CCS(=O)(=O)N=C12,nt,nt,i,i,nt,
Fc1ccccc1Cc1noc(CN(Cc2ccccn2)CC2CCCO2)n1 (stereo not given),i,i,i,i,i,
O=C(Nc1nncs1)c1ccc(S(=O)(=O)c2ccccc2)cc1,123,i,i,i,i,MEKK2wt confirm=i;MEKK2mut confirm=i;MEKK3 confirm=i
Cc1ccsc1/C=C(\C#N)C(=O)NCc1ccco1,128.0,i,nt,nt,i,MEKK2wt confirm=i;MEKK2mut confirm=i;MEKK3 confirm=i
CN1CCc2c(sc3c2C(=O)NC(c2cccc(OC(=O)c4cccs4)c2)N3)C1 (stereo not given),nt,nt,i,i,nt,
Cc1ccc(-c2nc3ccccc3s2)cc1NC(=O)c1ccc2c(c1)OCO2,1.0[inhibitor],i,i,i,-2.0[inhibitor],MEKK2wt confirm=i;MEKK2mut confirm=i;MEKK3 confirm=i
Cc1cc(C)cc(N(C(=O)C2CCCC2)C2C=CS(=O)(=O)C2)c1 (stereo not given),76.0[inhibitor],i,i,i,i,MEKK2wt confirm=i;MEKK2mut confirm=i;MEKK3 confirm=i
CC(CCc1ccccc1)NCc1cccc2ccccc12 (stereo not given),i,i,i,i,135.0,MEKK2wt confirm=i;MEKK2mut confirm=i;MEKK3 confirm=i
CN(C)c1ccc(/C=N/NC(=O)c2ccc(NC(=O)c3ccccc3)cc2)cc1,73.0[inhibitor],i,i,i,i,MEKK2wt confirm=i;MEKK2mut confirm=i;MEKK3 confirm=i
CN(C)CCOc1cc(Cl)cc(Cl)c1,i,i,i,i,i,
Fc1cccc(Cl)c1Cn1nnc2c(NCc3ccccn3)ncnc21,i,i,i,i,i,
COc1ccc(-c2noc(CNC(=O)Nc3ccc(F)cc3)n2)cc1,i,i,i,i,i,
CCn1cc(CN2CCCC(C(=O)Nc3ccc(-c4nc5ccccc5[nH]4)cc3)C2)c(C)n1 (stereo not given),i,i,i,i,i,

# Screening results: PubChem, several laboratories
